Laboratory results from ChEMBL document CHEMBL4190239, “A novel structural class of coumarin-chalcone fibrates as PPARα/γ agonists with potent antioxidant activities: Design, synthesis, biological evaluation and molecular docking studies” (Eur J Med Chem, 2017).
pEC50, pIC50: −log10 of the molar value.

What was measured:
[1] = Antioxidant activity assessed as ABTS radical scavenging activity after 30 mins; assay type: functional
[2] = target: T1, Peroxisome proliferator-activated receptor gamma (Homo sapiens, UniProt P37231); test: Agonist activity at GAL4-fused PPARgamma LBD (unknown origin) expressed in HEK293 cells assessed as receptor transactivation after 18 hrs by dual luciferase reporter gene assay; assay type: cell-based; conditions: for pEC50: read-out: EC50; for EC50: hek293
T1 sequence (P37231 whole entry): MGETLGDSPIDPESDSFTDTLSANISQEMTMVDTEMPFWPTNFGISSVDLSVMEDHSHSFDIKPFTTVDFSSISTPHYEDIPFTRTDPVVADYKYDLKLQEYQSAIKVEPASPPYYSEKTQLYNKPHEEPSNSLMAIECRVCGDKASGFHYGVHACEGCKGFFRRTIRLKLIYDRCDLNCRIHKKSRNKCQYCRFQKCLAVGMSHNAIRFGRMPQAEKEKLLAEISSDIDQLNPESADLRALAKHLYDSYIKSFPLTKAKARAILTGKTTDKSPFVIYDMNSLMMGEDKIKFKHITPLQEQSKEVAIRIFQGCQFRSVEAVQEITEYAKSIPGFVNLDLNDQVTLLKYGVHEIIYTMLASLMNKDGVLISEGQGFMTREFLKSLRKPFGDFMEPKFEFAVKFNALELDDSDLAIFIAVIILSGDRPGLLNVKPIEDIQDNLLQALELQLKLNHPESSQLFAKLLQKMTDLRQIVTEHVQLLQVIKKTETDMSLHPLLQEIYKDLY

[3] = target: T2, Peroxisome proliferator-activated receptor alpha (Homo sapiens, UniProt Q07869); test: Agonist activity at GAL4-fused PPARalpha LBD (unknown origin) expressed in HEK293 cells assessed as receptor transactivation after 18 hrs by dual luciferase reporter gene assay; assay type: cell-based; conditions: for pEC50: read-out: EC50; for EC50: hek293
T2 sequence (Q07869 whole entry): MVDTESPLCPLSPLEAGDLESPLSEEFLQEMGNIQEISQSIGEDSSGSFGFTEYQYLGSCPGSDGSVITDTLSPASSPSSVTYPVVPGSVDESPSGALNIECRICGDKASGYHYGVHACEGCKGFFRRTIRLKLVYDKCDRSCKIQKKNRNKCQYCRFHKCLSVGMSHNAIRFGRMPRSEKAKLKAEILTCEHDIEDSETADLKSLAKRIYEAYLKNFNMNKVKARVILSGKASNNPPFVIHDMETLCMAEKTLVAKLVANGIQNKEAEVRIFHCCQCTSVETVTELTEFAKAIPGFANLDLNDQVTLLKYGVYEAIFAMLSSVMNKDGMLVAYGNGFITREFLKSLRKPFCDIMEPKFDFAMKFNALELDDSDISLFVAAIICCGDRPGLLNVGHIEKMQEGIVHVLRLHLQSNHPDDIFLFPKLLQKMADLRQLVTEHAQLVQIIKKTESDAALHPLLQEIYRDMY

[4] = target: T3, Peroxisome proliferator-activated receptor gamma (Homo sapiens) (UniProt P37231); test: Agonist activity at GAL4-fused PPARgamma LBD (unknown origin) expressed in HEK293 cells assessed as receptor transactivation at 10 uM after 18 hrs by dual luciferase reporter gene assay; assay type: cell-based
T3 sequence (whole entry): T1 sequence (P37231 whole entry)
Summary of the method: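 HEK293 grown in DMEM/10% FBS to 70–80% confluence, plated, switched to FCS-free medium, transiently transfected per well with GAL4-PPARγLBD plasmid (30 ng), reporter (50 ng), renilla normalization vector (20 ng) and pGEM carrier (40 ng). Ligand added 8 h post-transfection for 18 h; firefly and renilla luciferase read by dual-luciferase kit; activation expressed as fold.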

SMILES	pIC50 [1]	pEC50 [2]	pEC50 [3]	fold change (FC) [4]	EC50 [2]	EC50 [3]
CCOC(=O)C(C)(C)Oc1ccc(C(=O)C2Cc3c(ccc4ccccc34)OC2=O)cc1 (stereo not given)	4.82			1.05		
CCOC(=O)C(C)(C)Oc1ccc(C(=O)c2cc3c(ccc4ccccc43)oc2=O)cc1	< 4.00			0.83		
CCOC(=O)C(C)(C)Oc1ccc(C(=O)c2cc3cc(OC)c(OC)cc3oc2=O)cc1	< 4.00			1.01		
CCOC(=O)C(C)(C)Oc1ccc(C(=O)c2cc3cc(N)ccc3oc2=O)cc1	< 4.00				Not Active	Not Active
CCOC(=O)C(C)(C)Oc1ccc(C(=O)c2cc3cc(Cl)ccc3oc2=O)cc1	< 4.00			0.95		
CC(C)(Oc1ccc(C(=O)c2cc3c(ccc4ccccc43)oc2=O)cc1)C(=O)O	< 4.00	4.25				Not Active
CCOC(=O)C(C)(C)Oc1ccc(C(=O)c2cc3cc(F)ccc3oc2=O)cc1	< 4.00				Not Active	Not Active
CCOC(=O)C(C)(C)Oc1ccc(C(=O)c2cc3cc(C(C)(C)C)cc(C(C)(C)C)c3oc2=O)cc1	< 4.00			0.81		

Now from value to compound:

pIC50 [1]	pEC50 [2]	pEC50 [3]	fold change (FC) [4]	EC50 [2]	EC50 [3]	SMILES
4.73	6.04	5.16				CCOC(=O)C(C)(C)Oc1ccc(C(=O)c2cc3cc([N+](=O)[O-])ccc3oc2=O)cc1
< 4.00	5.44	4.96				CC(C)(Oc1ccc(C(=O)c2cc3ccccc3oc2=O)cc1)C(=O)O
4.60						Cc1c(C)c2c(c(C)c1O)CCC(C)(C(=O)O)O2 (stereo not given) [TROLOX]
< 4.00			1.04			Cc1ccc2oc(=O)c(C(=O)c3ccc(OC(C)(C)C(=O)O)cc3)cc2c1
< 4.00	5.28	4.90				CCOC(=O)C(C)(C)Oc1ccc(C(=O)c2cc3ccccc3oc2=O)cc1
5.07			1.01			CCOC(=O)C(C)(C)Oc1ccc(C(=O)c2cc3cc(C)ccc3oc2=O)cc1
4.77			0.9			CCOC(=O)C(C)(C)Oc1ccc(C(=O)C2Cc3cc(OC)c(OC)cc3OC2=O)cc1 (stereo not given)
5.03	4.40				Not Active	CCOC(=O)C(C)(C)Oc1ccc(C(=O)C2Cc3ccccc3OC2=O)cc1 (stereo not given)
4.99			0.8			CCOC(=O)C(C)(C)Oc1ccc(C(=O)C2Cc3cc(C)ccc3OC2=O)cc1 (stereo not given)
